Like-named read-outs stand apart in the source and are kept apart here.
How the values were obtained:
[1] = test system: small bowel of large white pigs; format: in vivo, pig; details: five pigs, baseline 0.74
[2] = test system: patients undergoing LRYGB; assay: RCT of intraperitoneal local anesthetic in LRYGB with ERABS protocol; format: in vivo, human; details: intraperitoneal ropivacaine 0.2% 100 mL; both groups
Method in brief: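 Prospective double-blind randomised controlled pilot trial with an a-priori protocol: 120 laparoscopic Roux-en-Y gastric bypass patients under an established ERABS protocol. Patients were randomised to intraperitoneal ropivacaine 0.2% 100 mL or normal saline 100 mL. Adverse events were recorded in both arms.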

[3] = test system: patients with colorectal cancer; format: in vivo, human
Method in brief: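 Prospective observational study of consecutive patients from 4/2019 undergoing robotic colorectal cancer surgery. The day before surgery, endoscopy delivered 3 mg ICG in 6 ml saline into the peritumoral submucosa as four 1.5 ml injections at the cardinal points. Fluorescence guided any extension of standard lymphadenectomy. Fluorescent extraregional nodes were counted per patient and by resection type.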

[4] = test system: patients with right colon cancer; assay: ICG fluorescence lymphography in robotic right hemicolectomy; format: in vivo, human; details: 9 patients
Method in brief: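 Right colon cancer patients had robotic right hemicolectomy with complete mesocolic excision, in two arms of 9. One arm received intraoperative submucosal ICG injection, and fluorescence guided the lymphadenectomy. The comparison arm had standard technique without ICG. ICG-related complications were recorded, with histological nodal staging afterwards.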

[5] = test system: patients with symptomatic cholelithiasis or acute cholecystitis; assay: Direct gallbladder ICG injection during laparoscopic cholecystectomy; format: in vivo, human; details: 29 patients
Method in brief: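 Prospective series of laparoscopic cholecystectomies. ICG was diluted in 10 cc sterile water and injected percutaneously into the gallbladder through a 22G fine needle under direct laparoscopic vision; 2–4 cc was given. Cystic, common bile and common hepatic ducts were recorded as identified or not, first after injection before dissection, then after dissection began.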

[6] = test system: patients scheduled for laparoscopic cholecystectomy; assay: Near-infrared fluorescence cholangiography at a very low dose of ICG; format: in vivo, human; details: n = 44
Method in brief: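 Prospective study of patients scheduled for laparoscopic cholecystectomy. Each received 0.25 mg ICG intravenously after anaesthetic induction, then NIR fluorescence cholangiography in endoscope overlay mode. Visualisation of the cystic duct, common bile duct and their junction was recorded before and after Calot's triangle dissection. Also recorded: hepatic hyperluminescence, adverse reactions and surgeon satisfaction on a visual analogue scale.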

adrenal vein = assay: Intraoperative ICG angiography in laparoscopic adrenal resection; format: in vivo, patients
[7] = after ICG injection and before starting the dissection
[8] = 0.25 mg ICG i.v. after anaesthetic induction

In the case of `NC[C@H](O)c1ccc(O)c(O)c1` [norepinephrine], the “local capillary lactate (LCL)” value ([1]; first assessment) is reported as 0.82 mmol/L, the “local capillary lactate (LCL)” value ([1]; fourth assessment) is reported as 0.62 mmol/L and the “local capillary lactate (LCL)” value ([1]; second assessment) is reported as 0.64 mmol/L. The “local capillary lactate (LCL)” value ([1]; third assessment) was 0.60 mmol/L.

For `CCCN1CCCC[C@H]1C(=O)Nc1c(C)cccc1C` [ropivacaine], the adverse events [2] was “no adverse events”.

`CC1(C)C(/C=C/C=C/C=C/C=C2\N(CCCCS(=O)(=O)O)c3ccc4ccccc4c3C2(C)C)=[N+](CCCCS(=O)(=O)[O-])c2ccc3ccccc3c21` [ICG, indocyanine green] was tested, and the “patients with ICG-fluorescent lymphnodes observed” value ([3]; 3 mg ICG in 6 ml saline, peritumoral submucosal, day before surgery, 86/88) was 97,7%, the “patients with fluorescent extraregional lymph nodes” value ([3]; 34 of 88 patients) was 38,6% and the ICG-injection related complication ([3]; 88 patients) was “No ICG-injection related complication occurred”. For the same compound, the “patients with fluorescent extraregional lymph nodes” value ([3]; anterior rectal resections) was 21/33, the “patients with fluorescent extraregional lymph nodes” value ([3]; left hemicolectomies) was 3/20 and the “mean number of retrieved extraregional fluorescent lymph nodes” value ([3]; range 1–8) was 4. The “patients with fluorescent extraregional lymph nodes” value ([3]; right hemicolectomies) was 10/31, the ICG-related complications [4] was “none” and the “cases with common bile duct identified” value [5, 7] was 18 cases. For the same compound, the “cases with common hepatic duct identified” value [5, 7] was 9 cases, the “cases with common bile duct identified” value ([5]; after starting the dissection) was 27 cases and the “cases with common hepatic duct identified” value ([5]; after starting the dissection) was 14 cases. For the same compound, the “cases with cystic duct identified” value ([5]; after starting the dissection) was “all cases”, the “CBD identified by ICG NIRF-C” value [6, 8] was 100% and the “CD identified by ICG NIRF-C” value [6, 8] was 71%. For the same compound, the “CDBDJ identified by ICG NIRF-C” value [6, 8] was 84%, the “bile duct injuries or allergic reactions to ICG” value ([6]; 0.25 mg ICG i.v.) was “no bile duct injuries (BDIs) or allergic reactions to ICG” and the “surgeries with surgeon satisfaction of 4/5 or 5/5 (VAS)” value ([6]; 0.25 mg ICG i.v.) was roughly 90%. For the same compound, the “cases in which ICG confirmed the adrenal vein” value (adrenal vein; laparoscopic right adrenal resection) was 2/3 and the “cases in which ICG helped identify the vessel, after the dissection” value (adrenal vein; left laparoscopic adrenalectomy) was 100%.

— PMC9199482 (Surgical Endoscopy, 2022)
